Assay results taken from ChEMBL document CHEMBL3272347, “Adamantanamine derivatives. Antimicrobial activities of certain Mannich bases” (1976).

Legend:
Type in all cases: functional
[1] = tested on: Escherichia coli; assay: Antimicrobial activity against Escherichia coli ATCC 8739 assessed as zone of inhibition after 24 hrs at 2 mg/0.1 ml by agar diffusion method
Procedure, shortened: (§1)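 Bacteria were tested on seeded agar plates with 12.7-mm disks, each loaded with 0.1 ml of compound in Me2SO (stock used directly or Me2SO-diluted). Disks were held 30 min on a wire screen before placement, four per plate. Incubation was 37°, 24 hr. Inhibition zones were measured by caliper to the nearest 0.1 mm. Replicates were 2–4 per dilution over at least two separate days, averaged.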

[2] = tested on: Escherichia coli; assay: Antimicrobial activity against Escherichia coli ATCC 11303 assessed as zone of inhibition after 24 hrs at 2 mg/0.1 ml by agar diffusion method; procedure, shortened: as §1
[3] = tested on: Escherichia coli; assay: Antimicrobial activity against Escherichia coli ATCC 10586 assessed as zone of inhibition after 24 hrs at 2 mg/0.1 ml by agar diffusion method; procedure, shortened: as §1
[4] = tested on: Mycolicibacterium smegmatis; assay: Antimicrobial activity against Mycobacterium smegmatis OU 10049 assessed as zone of inhibition after 48 hrs at 0.5 mg/0.1 ml by agar diffusion method
Procedure, shortened: (§2)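 Mycobacterium disk diffusion on MDTM agar. Each disk (12.7 mm) got 0.1 ml of Me2SO solution, was air-stood 30 min, then was placed four per seeded plate. Plates were incubated at 37° for 48 hr. Zone diameter was measured by caliper to 0.1 mm. Results averaged 2–4 replicate disks and ≥2 independent-day experiments.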

[5] = tested on: Pseudomonas aeruginosa; assay: Antimicrobial activity against Pseudomonas aeruginosa OU 10048 assessed as zone of inhibition after 24 hrs at 4 mg/0.1 ml by agar diffusion method; procedure, shortened: as §1
[6] = tested on: Mycolicibacterium phlei; assay: Antimicrobial activity against Mycobacterium phlei ATCC 356 assessed as zone of inhibition after 48 hrs at 0.5 mg/0.1 ml by agar diffusion method; procedure, shortened: as §2
[7] = tested on: Aspergillus niger; assay: Antimicrobial activity against Aspergillus niger OU S-23 assessed as zone of inhibition after 48 hrs at 4 mg/0.1 ml by agar diffusion method
Procedure, shortened: (§3)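 Disk agar diffusion on SDA. Compound in Me2SO stock, used neat or diluted in Me2SO, was loaded at 0.1 ml per 12.7-mm disk. Disks stood 30 min on mesh, then went four per seeded plate. Plates ran at 37° for 48 hr (A. niger) or 24 hr (C. albicans). Zones were read by caliper to 0.1 mm. There were 2–4 replicate disks per dilution and ≥2 experiments on separate days with same-day stocks; results were averaged.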

[8] = tested on: Candida albicans; assay: Antimicrobial activity against Candida albicans CDC MI-023 assessed as zone of inhibition after 24 hrs at 4 mg/0.1 ml by agar diffusion method; procedure, shortened: as §3
[9] = tested on: Staphylococcus aureus; assay: Antimicrobial activity against Staphylococcus aureus ATCC 10001 assessed as zone of inhibition after 24 hrs at 2 mg/0.1 ml by agar diffusion method; procedure, shortened: as §1
[10] = tested on: Staphylococcus aureus; assay: Antimicrobial activity against Staphylococcus aureus ATCC 10014 assessed as zone of inhibition after 24 hrs at 2 mg/0.1 ml by agar diffusion method; procedure, shortened: as §1

For `CC(CNC12CC3CC(CC(C3)C1)C2)C(=O)c1ccccc1.Cl` (stereo not given), the “inhibition zone (IZ)” value [1] was 16.1 mm, the “inhibition zone (IZ)” value [2] was 17.2 mm and the “inhibition zone (IZ)” value [3] was 16.4 mm. The “inhibition zone (IZ)” value [4] was 17 mm, the “inhibition zone (IZ)” value [5] was 15 mm and the “inhibition zone (IZ)” value [6] was 17.3 mm. For the same compound, the “inhibition zone (IZ)” value [7] was 15 mm, the “inhibition zone (IZ)” value [8] was under 15 mm and the “inhibition zone (IZ)” value [9] was 16.2 mm. For the same compound, the “inhibition zone (IZ)” value [10] was 16.3 mm.
